Calls of active or inactive are those of the source. The calls are words filed in the database; no cut-off is given here.
Experiments:
Mus musculus [1] = species: Mus musculus; assay: Effect on IKK activity in LPS-induced mouse BMDM assessed as induction of phosphorylation of p38 treated 2 hrs after LPS challenge measured up to 120 mins by immunoblot analysis
BMDM [2] = assay: Inhibition of LPS-induced IkappaBalpha expression in mouse BMDM measured up to 120 mins by Western blot analysis; assay type: functional, cell-based
THP-1 = assay: Inhibition of LPS-induced IkappaBalpha expression in human THP1 cells measured up to 120 mins by Western blot analysis; assay type: functional, cell-based
[3] = molecular target: T1, Inhibitor of nuclear factor kappa-B kinase subunit alpha (Homo sapiens) (UniProt O15111); assay: Inhibition of LPS-induced IkappaBalpha phosphorylation in human THP1 cells measured up to 120 mins by Western blot analysis; assay type: cell-based; details: THP-1
T1 sequence (whole entry): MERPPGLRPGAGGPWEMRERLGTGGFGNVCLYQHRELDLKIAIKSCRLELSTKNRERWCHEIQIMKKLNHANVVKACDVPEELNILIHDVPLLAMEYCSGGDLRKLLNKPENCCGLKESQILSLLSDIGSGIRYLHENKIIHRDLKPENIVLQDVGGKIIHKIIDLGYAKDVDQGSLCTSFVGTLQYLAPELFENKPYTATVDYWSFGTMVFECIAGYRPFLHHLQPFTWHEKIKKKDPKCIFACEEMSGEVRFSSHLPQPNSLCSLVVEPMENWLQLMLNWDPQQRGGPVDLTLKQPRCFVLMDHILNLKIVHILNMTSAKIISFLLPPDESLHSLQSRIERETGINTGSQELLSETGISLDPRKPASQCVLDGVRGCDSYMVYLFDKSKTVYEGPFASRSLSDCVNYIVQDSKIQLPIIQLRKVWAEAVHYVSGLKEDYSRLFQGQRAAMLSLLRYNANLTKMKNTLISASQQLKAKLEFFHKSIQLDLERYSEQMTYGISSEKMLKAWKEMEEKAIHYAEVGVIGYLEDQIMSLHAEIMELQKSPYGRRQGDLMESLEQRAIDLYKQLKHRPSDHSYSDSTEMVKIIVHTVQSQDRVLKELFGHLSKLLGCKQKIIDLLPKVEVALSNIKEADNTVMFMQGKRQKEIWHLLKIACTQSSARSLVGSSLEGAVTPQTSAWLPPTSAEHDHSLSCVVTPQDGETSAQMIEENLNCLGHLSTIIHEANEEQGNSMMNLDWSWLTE

[4] = molecular target: Transcription factor p65 (Mus musculus) (UniProt Q04207); assay: Inhibition of LPS-induced RelA phosphorylation in [32P]orthophosphate metabolically labelled mouse BMDM assessed as phosphorylated IkappaBbeta/RelA binding measured up to 120 mins in absence of IkappaBalpha by SDS-PAGE and autoradiography
Transcription factor p65 (Mus musculus), sequence (Q04207 whole entry): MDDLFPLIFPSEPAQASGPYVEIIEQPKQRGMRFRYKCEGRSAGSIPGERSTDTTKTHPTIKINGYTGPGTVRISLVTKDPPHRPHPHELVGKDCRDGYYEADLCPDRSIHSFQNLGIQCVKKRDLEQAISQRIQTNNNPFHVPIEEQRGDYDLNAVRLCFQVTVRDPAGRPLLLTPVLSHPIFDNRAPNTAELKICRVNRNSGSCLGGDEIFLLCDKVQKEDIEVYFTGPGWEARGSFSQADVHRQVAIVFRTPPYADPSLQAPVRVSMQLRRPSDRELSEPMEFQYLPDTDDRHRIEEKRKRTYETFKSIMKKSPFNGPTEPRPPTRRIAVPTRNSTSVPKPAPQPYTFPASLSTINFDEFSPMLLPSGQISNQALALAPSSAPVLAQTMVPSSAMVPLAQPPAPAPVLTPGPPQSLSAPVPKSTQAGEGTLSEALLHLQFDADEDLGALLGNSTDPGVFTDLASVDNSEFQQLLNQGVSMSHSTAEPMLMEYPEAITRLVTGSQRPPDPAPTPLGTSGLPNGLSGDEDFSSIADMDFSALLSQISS

Mus musculus [5] = species: Mus musculus; assay: Inhibition of IKK activity in LPS-induced mouse BMDM assessed as reduction in phosphorylation of IkappaBalpha treated 2 hrs after LPS challenge measured up to 120 mins by immunoblot analysis
Mus musculus [6] = species: Mus musculus; assay: Effect on IKK activity in LPS-induced mouse BMDM assessed as induction of phosphorylation of CREB treated 2 hrs after LPS challenge measured up to 120 mins by immunoblot analysis
BMDM [7] = assay: Inhibition of LPS-induced IkappaBalpha mRNA expression in mouse BMDM up to 3 hrs by Northern blot analysis; assay type: functional, cell-based
BMDM [8] = assay: Inhibition of LPS-induced IFNbeta mRNA expression in mouse BMDM up to 3 hrs by Northern blot analysis; assay type: functional, cell-based
BMDM [9] = assay: Inhibition of LPS-induced IRF-1 mRNA expression in mouse BMDM up to 3 hrs by Northern blot analysis; assay type: functional, cell-based
Macrophage [10] = assay: Inhibition of LPS-induced TNF mRNA expression in mouse C57BL/6 mouse alveolar macrophages up to 50 uM by Northern blot analysis; assay type: functional, cell-based
Macrophage [11] = assay: Inhibition of LPS-induced IkappaBalpha mRNA expression in mouse alveolar macrophages after 90 mins by Northern blot analysis; assay type: functional, cell-based
Macrophage [12] = assay: Inhibition of LPS-induced IP-10 mRNA expression in mouse alveolar macrophages after 90 mins by Northern blot analysis; assay type: functional, cell-based
Macrophage [13] = assay: Inhibition of LPS-induced RANTES mRNA expression in mouse alveolar macrophages after 90 mins by Northern blot analysis; assay type: functional, cell-based
Macrophage [14] = assay: Inhibition of LPS-induced TNF mRNA expression in mouse alveolar macrophages after 90 mins by Northern blot analysis; assay type: functional, cell-based
MEF [15] = assay: Inhibition of LPS-induced MCP-1 mRNA expression in MEF after 90 mins by Northern blot analysis; assay type: functional, cell-based; details: Mus musculus
MEF [16] = assay: Inhibition of LPS-induced RANTES mRNA expression in MEF after 90 mins by Northern blot analysis; assay type: functional, cell-based; details: Mus musculus
BMDM [17] = assay: Inhibition of heat-killed Staphylococcus aureus-induced IkappaBalpha mRNA expression in mouse BMDM by Northern blot analysis; assay type: functional
BMDM [18] = assay: Inhibition of heat-killed Staphylococcus aureus-induced TNF mRNA expression in mouse BMDM by Northern blot analysis; assay type: functional, cell-based
BMDM [19] = assay: Inhibition of heat-killed Staphylococcus aureus-induced IL1-beta mRNA expression in mouse BMDM by Northern blot analysis; assay type: functional
MEF [20] = assay: Effect on TNF-induced MCP1 mRNA expression in MEF by Northern blot analysis; assay type: functional, cell-based; details: Mus musculus
MEF [21] = assay: Effect on TNF-induced RANTES mRNA expression in MEF by Northern blot analysis; assay type: functional, cell-based; details: Mus musculus
[22] = molecular target: Transcription factor p65 (Mus musculus) (UniProt Q04207); assay: Inhibition of TNF-induced RelA phosphorylation in mouse MEF up to 120 mins by Western blot analysis
MEF [23] = assay: Inhibition of TNF-induced RelA expression in mouse MEF up to 120 mins by Western blot analysis; assay type: functional, cell-based
[24] = molecular target: T1, Inhibitor of nuclear factor kappa-B kinase subunit alpha (Homo sapiens); assay: Inhibition of TNF-induced IkappaBalpha phosphorylation in human bronchial epithelial cells up to 120 mins by Western blot analysis; assay type: cell-based; details: Epithelial cell
Epithelial cell [25] = assay: Inhibition of TNF-induced IkappaBbeta expression in human bronchial epithelial cells up to 120 mins by Western blot analysis; assay type: functional, cell-based
[26] = molecular target: Transcription factor p65 (Homo sapiens) (UniProt Q04206); assay: Inhibition of TNF-induced RelA phosphorylation in human bronchial epithelial cells up to 120 mins by Western blot analysis; assay type: cell-based; details: Epithelial cell
Transcription factor p65 (Homo sapiens), sequence (Q04206 whole entry): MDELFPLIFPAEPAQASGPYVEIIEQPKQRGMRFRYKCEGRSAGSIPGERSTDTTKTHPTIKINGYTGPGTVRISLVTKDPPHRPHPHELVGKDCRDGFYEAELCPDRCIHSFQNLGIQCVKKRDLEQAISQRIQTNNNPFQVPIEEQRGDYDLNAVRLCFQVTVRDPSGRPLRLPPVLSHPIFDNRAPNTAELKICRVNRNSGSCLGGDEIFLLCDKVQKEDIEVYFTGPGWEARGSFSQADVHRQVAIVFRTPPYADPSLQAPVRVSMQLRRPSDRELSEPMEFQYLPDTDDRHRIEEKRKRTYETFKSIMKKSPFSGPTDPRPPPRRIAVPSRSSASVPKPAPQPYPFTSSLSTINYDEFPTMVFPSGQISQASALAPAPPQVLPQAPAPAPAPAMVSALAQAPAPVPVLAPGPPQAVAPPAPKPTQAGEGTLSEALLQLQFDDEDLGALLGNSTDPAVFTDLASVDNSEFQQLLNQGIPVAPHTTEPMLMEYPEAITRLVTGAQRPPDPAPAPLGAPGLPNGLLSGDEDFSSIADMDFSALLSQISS

Epithelial cell [27] = assay: Inhibition of TNF-induced RelA expression in human bronchial epithelial cells up to 120 mins by Western blot analysis; assay type: functional, cell-based
[28] = molecular target: MAP kinase p38 (Homo sapiens) (UniProt O15264+Q15759+Q16539+P53778); assay: Inhibition of TNF-induced p38 phosphorylation in human bronchial epithelial cells up to 120 mins by Western blot analysis; assay type: cell-based; details: Epithelial cell
WI-38 = assay: Induction of apoptosis in TNF-stimulated human WI38 fibroblast assessed as PARP cleavage after 2 hrs by Western blot analysis; assay type: functional, cell-based
How it was run: (§1)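 WI38 lung fibroblasts and bronchial epithelial cells were stimulated for 2 hours. The same Western blot was probed for PARP cleavage, total IκBα and phosphorylated IκBα.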

[29] = molecular target: T1, Inhibitor of nuclear factor kappa-B kinase subunit alpha (Homo sapiens); assay: Inhibition of IkappaBalpha in human WI38 cells assessed after 2 hrs by Western blot analysis; assay type: cell-based; details: WI-38; how it was run: as §1
[30] = molecular target: T1, Inhibitor of nuclear factor kappa-B kinase subunit alpha (Homo sapiens); assay: Inhibition of IkappaBalpha phosphorylation in human bronchial epithelial cells assessed after 2 hrs by Western blot analysis; assay type: cell-based; details: Epithelial cell; how it was run: as §1
Macrophage [31] = assay: Inhibition of LPS-induced IL-12beta mRNA expression in mouse alveolar macrophages after 90 mins by Northern blot analysis; assay type: functional, cell-based

- Activity (Mus musculus [1]): Active
- Activity [3]: Active
- Activity [4]: Active
- Activity (Mus musculus [5]): Active
- Activity (Mus musculus [6]): Active
- Activity [22]: Active
- Activity [24]: Active
- Activity [26]: Active
- Activity [28]: Active
- Activity [29]: Active
- Activity [30]: Active
Structure (SMILES): CCCCCCCCCC(=O)CC(=O)N[C@H]1CCOC1=O
- Activity (BMDM [2]): Active
- Activity (THP-1): Active
- Activity (BMDM [7]): Dose-dependent effect
- Activity (BMDM [8]): Dose-dependent effect
- Activity (BMDM [9]): Dose-dependent effect
- Activity (Macrophage [10]): Active
- Activity (Macrophage [11]): Dose-dependent effect
- Activity (Macrophage [12]): Dose-dependent effect
- Activity (Macrophage [13]): Dose-dependent effect
- Activity (Macrophage [14]): Dose-dependent effect
- Activity (MEF [15]): Dose-dependent effect
- Activity (MEF [16]): Dose-dependent effect
- Activity (BMDM [17]): Active
- Activity (BMDM [18]): Active
- Activity (BMDM [19]): Active
- Activity (MEF [20]): Active
- Activity (MEF [21]): Active
- Activity (MEF [23]): Active
- Activity (Epithelial cell [25]): Active
- Activity (Epithelial cell [27]): Active
- Activity (WI-38): Active
- Activity (Macrophage [31]): Dose-dependent effect
